# Screens (PubChem BioAssay)
# Most compounds without a hit are left out; they make up all but 1.9% or so of the library.
# LEDGF integ inh: blocks HIV-1 LEDGF/p75-dependent DNA integration | TR-FRET IN-LEDGF/p75 DNA integration, Eu/Cy5 | inhibition, % at 3.7 µM | 0.64% of 370,000 active;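 active = inhibition above the screen-wide mean plus 3 SD, cut at about 13% in these data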;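 note: signal is the Cy5 over europium emission ratio at 671 and 618 nm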
# Casp6 inh: inhibitors of human caspase-6; AID 686996; inhibition, % at 12.5 µM; purified caspase-6, Z-VEID-R110 cleavage fluorescence; P55212; 0.53% of 350,000 active;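 active = mean inhibition across replicates at least about 35%, with every replicate also reaching that limit, limit read from the data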
# TDP2 inh: TDP2 (human) inhibition, absorbance primary screen; O95551; 0.34% of 370,000 active; inhibition, % at 12.8 µM; AID 720702; recombinant TDP2, T5PNP hydrolysis, p-nitrophenol absorbance 415 nm;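 active = inhibition above the mean of all tested compounds plus 3 SD, set per campaign, cut at about 25% in these data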
# Target sequence (O95551 whole entry, looked up): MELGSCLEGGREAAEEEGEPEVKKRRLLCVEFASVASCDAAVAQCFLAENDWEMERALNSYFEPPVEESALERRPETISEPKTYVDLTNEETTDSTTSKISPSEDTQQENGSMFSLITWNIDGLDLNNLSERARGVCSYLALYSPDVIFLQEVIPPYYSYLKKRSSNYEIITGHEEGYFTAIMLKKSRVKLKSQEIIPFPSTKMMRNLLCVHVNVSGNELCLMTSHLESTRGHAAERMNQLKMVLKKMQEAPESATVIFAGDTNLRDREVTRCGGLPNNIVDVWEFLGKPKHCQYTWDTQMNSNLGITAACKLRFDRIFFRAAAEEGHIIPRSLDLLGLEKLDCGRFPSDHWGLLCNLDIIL
#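 test system = human TDP2 enzyme | input = TDP2 enzyme at 120 nM final | medium = 50 mM Tris-HCl pH 7.5 with Mg2+, KCl, DTT, BSA | also added = T5PNP substrate, 5 mM | times = 2 h at 37 °C | technique = epi absorbance | benchmarks = high control without enzyme, low control DMSO plus TDP2 | replication = each compound tested once, singlicate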
# NSD2 inh: blocks human histone methyltransferase NSD2. 0.54% of 310,000 active. AID 743445. inhibition, % at 12.5 µM. O96028. NSD2 peptide methylation, AlphaScreen, 120 min; in the data active = inhibition above about 50%
# MBD2 inh: MBD2-methylated oligo binding inhibition | TR-FRET, MBD2 binding to methylated oligonucleotide | inhibition, % at 4.4 µM | 0.31% of 370,000 active; in the data active = inhibition above about 13%
# UHRF1 MBD2 ctr: UHRF1 methyl-DNA binding inhibition. UHRF1 binding to methylated oligo, TR-FRET. 0.75% of 370,000 active. AID 687016. inhibition, % at 4.4 µM; in the data active = inhibition above about 21%;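 note: UHRF1 SRA domain binding a hemimethylated CpG hairpin DNA probe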
# AlphaScreen art: AlphaScreen assay artifact in NSD2 counter-screen. shares compounds with NSD2 inh. AlphaScreen artifact counterscreen, preloaded methylated H4 peptide. AC35, µM (highest dose often 10 µM). 9.4% of 1,500 active; call rule not given here
# A number is an active result; i = inactive; nt = no result given.
SMILES,LEDGF integ inh,Casp6 inh,TDP2 inh,NSD2 inh,MBD2 inh,UHRF1 MBD2 ctr,AlphaScreen art
Cc1cc(C)c(NC(=S)N(C)C)cc1C,i,i,i,56,i,i,i
Cc1ccc(NC(=O)CCN2CCN(C/C=C/c3ccccc3)CC2)cc1,i,nt,i,i,i,i,nt
CC(=O)N1CCN(CC(=O)Nc2ccc3c(c2)CCC3)CC1,i,i,i,i,i,i,nt
CCCCn1c(N)c(N(CCC(C)C)C(=O)COC(=O)c2ccc([N+](=O)[O-])s2)c(=O)[nH]c1=O,i,95,i,53,i,i,i
CCOC(=O)Nc1ccc(=O)n(Cc2c(Cl)cccc2Cl)c1,i,nt,i,85,i,i,i
Cn1c(SCC(=O)Nc2ccc3c(c2)OCCO3)nnc1-c1ccncc1,i,i,i,77,i,i,i
O=C(OCCc1ccccc1)c1cc(O)c(O)c(O)c1,i,i,i,nt,i,i,nt
Cc1cccc(NC(=O)C2CCN(C(=O)NCc3ccccc3)CC2)c1C,i,i,i,66.3,i,i,i
Cc1c(NC(=O)c2cccc(NC(=O)Cc3c(F)cccc3Cl)c2)c(=O)n(-c2ccccc2)n1C,i,i,i,i,i,i,nt
COCCNC(=O)C[C@H]1C[C@@H]2c3cc(NC(=O)COC)ccc3O[C@@H]2[C@H](CO)O1,nt,i,nt,nt,nt,nt,nt
O=C(CNC(=O)c1ccco1)NCC(=O)OCc1ccccc1Cl,i,i,i,56,i,i,i
O=C(COC(=O)c1ccc([N+](=O)[O-])s1)Nc1ccc(Cl)cn1,i,i,i,i,i,i,nt
COc1cccc(C2=NCCc3cc4c(cc32)OCO4)c1OC,i,nt,i,i,i,i,nt
O=C1c2cccc3cccc(c23)C(=O)N1CCN1CCN(C(=S)Nc2ccc(Cl)cc2)CC1,i,i,i,i,i,i,nt
CCCCCCCCN1C(=O)[C@H](CC(=O)NCc2ccccc2)C[C@@]2(C(=O)OCC)CCCC=C12,i,i,i,nt,i,i,nt
CC(=O)c1ccc(S(=O)(=O)Nc2cccc(-n3cnnn3)c2)cc1,i,56,i,115,i,40,i
CC(C)C(=O)Nc1cc(S(=O)(=O)N2CCOCC2)ccc1N1CCCCC1,i,i,i,i,i,i,nt
COC(=O)c1ccc(NC(=O)c2ccc(NS(=O)(=O)c3cccc4cccnc34)cc2)cc1,nt,nt,nt,i,nt,nt,nt
CN(c1ccc(C(=O)O)cc1)S(=O)(=O)c1ccccc1,i,nt,i,52,i,i,i
CCn1c(O)c(/C=N/n2cnnc2)sc1=S,i,nt,i,67,i,i,i
O=C(C[C@@H]1C=C[C@@H](NC(=O)c2cccc(F)c2)[C@H](CO)O1)NCCN1CCCC1,nt,i,nt,nt,nt,nt,nt
CC(C)CN(C(=O)COC(=O)c1ccc([N+](=O)[O-])s1)c1c(N)n(Cc2ccccc2)c(=O)[nH]c1=O,i,82,i,65,i,i,i
CCOC(=O)C1=C(C)N=c2s/c(=C\c3ccc(O)c([N+](=O)[O-])c3)c(=O)n2C1c1ccccc1OC (configuration not stated),i,i,i,71.9,i,i,i
CCN(CC)CCCN(Cc1cc2cc3c(cc2[nH]c1=O)OCO3)C(=S)NCCCN(C)C,i,i,i,80,i,i,i
O=C(COC(=O)CCN1C(=O)c2ccccc2C1=O)Nc1ccccc1[N+](=O)[O-],i,i,i,i,i,i,nt
COc1ccc(C2/C(=C(\O)c3cccc(OC)c3)C(=O)C(=O)N2c2ccccn2)cc1 (configuration not stated),i,i,i,116,i,i,i
C[C@@H]1CN([C@H](C)CO)C(=O)c2cc(C#CCN(C)C)cnc2O[C@@H]1CN(C)Cc1ccccc1F,nt,i,nt,nt,nt,nt,nt
O=C(NNc1cc(N2CCCC2)nc(N2CCCC2)n1)c1ccc([N+](=O)[O-])cc1,i,i,i,89,i,i,i
C[C@H]1CN([C@@H](C)CO)C(=O)c2cc(-c3ccc(F)cc3)cnc2O[C@H]1CN(C)CC1CCCC1,nt,i,nt,nt,nt,nt,nt
CN1C2=N[C@@H](c3ccc4c(c3)OCO4)CC(=O)N2/C(=C\c2ccccc2)[C@@H]1c1ccccc1,i,nt,i,i,i,i,nt
